Test results as given in publication PMC4971285 (International Journal for Parasitology: Drugs and Drug …, 2016).
Where two headings read alike, the source gives them in different places.

Legend:
[1] = Epimastigote growth inhibition; type: cell-based; details: Trypanosoma cruzi
Outline: (§1)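 Log-phase Y-strain epimastigotes (5 × 10^5/mL) treated 72 h at 28 °C in BHI with folic acid, 150 μM hemin and 10% FBS, at 50, 25 and 12.5 μM. Final DMSO ≤1%. Counted in a Neubauer chamber, with motility and morphology as viability criteria. IC50 derived by probit. Selectivity index taken as cardiomyocyte CC50 divided by epimastigote IC50.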

[2] = test system: T. cruzi Y epimastigote forms; experiment: Epimastigote growth inhibition; type: cell-based; details: Trypanosoma cruzi, 72 h, read-out: IC50 (Concentration that inhibits the growth of 50% of T. cruzi Y epimastigote forms within 72 h), 72 h, in the presence of 150 μM of heme, Probit
Outline: as §1

[3] = Cytotoxicity on Vero cells; type: cell-based; details: African green monkey
Outline: (§2)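 Vero cells kept in RPMI 1640 with 10% FBS at 37 °C, 5% CO2, seeded 1.5 × 10^4/well and cultured 24 h. Treated 72 h at 100 to 3.7 μM, with or without 30 μM heme in medium. Resazurin (0.005%) added for 4 h at 37 °C, fluorescence read at 530/600 nm. CC50 fitted from dose-response versus untreated control. Triplicates.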

[4] = Cytotoxicity on primary cardiomyocytes; type: cell-based, mice; details: mouse, primary embryonic cardiomyocytes
Outline: (§3)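 Heart muscle cells were enzymatically isolated from mouse embryo myocardia and grown in DMEM with 2.5 mM CaCl2, 2% chick embryo extract, 7% FBS and 1 mM L-glutamine. Seeded 7 × 10^4/well, cultured 24 h, then treated 72 h at 100 to 3.7 μM, with or without 30 μM heme. Resazurin 0.005% for 4 h, fluorescence at 530/600 nm. CC50 fitted against untreated control. Triplicates.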

T. cruzi Y amastigotes = experiment: Intracellular amastigotes in infected cardiomyocytes; type: cell-based; details: Trypanosoma cruzi, Cardiomyocyte, 72 h, read-out: Percentage of amastigote growth inhibition, 72 h of treatment with 10 μM of compounds
[5] = test system: T. cruzi Y trypomastigotes; experiment: Trypomastigote viability; type: cell-based, Trypanosoma cruzi; details: 30 μM compound, 24 h, with vs without 30 μM hemin
Outline: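 Culture-derived Y-strain trypomastigotes were collected from infected Vero supernatants at 4 dpi. Parasites (2 × 10^6/100 μl) incubated 24 h at 37 °C in RPMI 1640 with 30 μM test compound, with or without 30 μM hemin. […] Viability read by resazurin (0.005%) fluorescence at 530/600 nm. Percentage death calculated against the matching untreated or hemin-only control.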

Vero cells = experiment: Cytotoxicity on Vero cells; type: cell-based
Outline: as §2

Cardiomyocytes = experiment: Cytotoxicity on primary cardiomyocytes; type: cell-based, mice; details: read-out: CC50 Vero/CM, cardiomyocytes, 72 h, resazurin
Outline: as §3

SMILES	selectivity ratio at 72 h [1]	IC50 [2] [µM]	CC50 at 72 h [3] [µM]	CC50 at 72 h [4] [µM]	inhibition of growth at 10 µM (T. cruzi Y amastigotes) [%]	increase in activity (death of trypomastigote forms) by combination with hemin [5]	CC50 (Vero cells; read-out: CC50 Vero/CM, medium without heme, 72 h, resazurin) [µM]	CC50 (Vero cells; read-out: CC50 Vero/CM, with 30 μM of heme, 72 h, resazurin) [µM]	CC50 (Cardiomyocytes; medium without heme) [µM]	CC50 (Cardiomyocytes; with 30 μM of heme) [µM]
N#Cc1cnc2ccc(Cl)cc2c1Nc1cccc(Br)c1 [Compound 1f, 4-(3’-bromophenylamino)-6-chloroquinoline-3-carbonitrile]	> 4.7	21.2 ± 14.2	71 ± 26	> 100	60.4 ± 9					
N#Cc1cnc2ccc(Cl)cc2c1Nc1ccccc1 [Compound 1a, 6-chloro-4-(phenylamino)quinoline-3-carbonitrile]	> 5.68	17.6 ± 6.1	> 100	> 100	45.5 ± 9	~1.6 fold				
N#Cc1cnc2ccc(Cl)cc2c1Nc1cccc(F)c1 [Compound 1b, 6-chloro-4-(3’-fluorophenylamino)quinoline-3-carbonitrile]	4	16.6 ± 0.2	69 ± 22	67 ± 11.6	53.2 ± 10					
N#Cc1cnc2ccc(Cl)cc2c1Nc1ccccc1Cl [Compound 1d, 6-chloro-4-(2’-chlorophenylamino)quinoline-3-carbonitrile]	1.19	40 ± 13.7	64 ± 12.5	47.7 ± 13	57.6 ± 8					
N#Cc1cnc2ccc(Cl)cc2c1Nc1ccc(F)cc1 [Compound 1c, 6-chloro-4-(4’-fluorophenylamino)quinoline-3-carbonitrile]	> 11.4	8.8 ± 1.3	> 100	> 100	52.5 ± 6					
O=C(Cn1ccnc1[N+](=O)[O-])NCc1ccccc1 [Bz, benznidazole, reference compound]	> 17.9	5.6 ± 0.05	> 100	> 100	99.8 ± 0.4	about 1.3 fold	> 100	> 100	> 100	> 100
N#Cc1cnc2ccc(Cl)cc2c1Nc1cccc(Cl)c1 [Compound 1e, 6-chloro-4-(3’-chlorophenylamino)quinoline-3-carbonitrile]	4.2	15.4 ± 0.7	89 ± 18	65.2 ± 18.5	55.4 ± 7					
